The values below come from ChEMBL document CHEMBL1806371, “Selenocyanates and diselenides: a new class of potent antileishmanial agents” (Eur J Med Chem, 2011).

Molecules are shown by their SMILES.

In data set [1] the test system is Leishmania infantum. The data set is described as follows: Antileishmanial activity against Leishmania infantum MCAN/ES/89/IPZ229/1/89 amastigotes after 24 hrs by microscopy. Type of data set: functional, organism-based. The conditions noted are these: MCAN/ES/89/IPZ229/1/89, 24 h. The essentials: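 Axenic L. infantum amastigotes (M199, 10% FCS, pH 5.4, 37 °C) treated in log phase at 1×10^6 parasites/mL for 24 h. Living cells counted by flow cytometry with propidium iodide exclusion, with microscopic observation by phase contrast or fluorescence. At least three independent experiments.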

Data set [2] in a line: Selectivity ratio, ratio of IC50 for human THP1 cells to IC50 for Leishmania infantum MCAN/ES/89/IPZ229/1/89 amastigotes. Type of data set: ADME, cell-based. The conditions noted are these: THP-1 cells, read-out: Ratio IC50. The essentials:
(§1)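 Selectivity index is IC50 against Jurkat or THP-1 cells divided by IC50 against L. infantum amastigotes. Host cells were treated in log phase at 4×10^5 cells/mL for 24 h at 37 °C, 5% CO2, at 0.08, 0.4, 2.0, 10.0 and 50.0 μM. Viability was measured by flow cytometry with propidium iodide exclusion.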

In data set [3] the test system is Leishmania infantum. The data set is described as follows: Antileishmanial activity against Leishmania infantum MCAN/ES/89/IPZ229/1/89 promastigotes assessed as growth inhibition at 25 uM after 24 hrs. Type of data set: functional. The gist of the method:
(§2)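 Log-phase L. infantum promastigotes (RPMI-1640, 10% FCS, 25 mM HEPES, pH 7.2, 26 °C) treated at 2×10^6 parasites/mL for 24 h. Screening used 25, 12.5 and 6.25 μM to give percent growth inhibition. Living cells measured by flow cytometry with propidium iodide exclusion. At least three independent experiments.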

Data set [4] can be described thus: Selectivity ratio, ratio of IC50 for human Jurkat cells to IC50 for Leishmania infantum MCAN/ES/89/IPZ229/1/89 amastigotes. The conditions noted are these: read-out: Ratio IC50. It counts as ADME, cell-based. The essentials:
as §1

Data set [5] has as its system THP-1. The data set can be described thus: Cytotoxicity against human THP1 cells assessed as live cells in neubauer chamber after 24 hrs by trypan blue assay. Type of data set: cell-based. The conditions noted are these: THP-1, 24 h.
The subject of data set [6] is Leishmania infantum. The data set is described as follows: Ratio of miltefosine IC50 to compound IC50 for Leishmania infantum MCAN/ES/89/IPZ229/1/89 amastigotes. It counts as functional.
In data set [7] the test system is Leishmania infantum. The data set can be described thus: Antileishmanial activity against Leishmania infantum MCAN/ES/89/IPZ229/1/89 promastigotes assessed as growth inhibition at 12.5 uM after 24 hrs. It counts as functional. The essentials: as §2
Data set [8] has as its system Jurkat. The data set can be described thus: Cytotoxicity against human Jurkat cells assessed as live cells in neubauer chamber after 24 hrs by trypan blue assay. It counts as cell-based.
In data set [9] the test system is Leishmania infantum. The data set is described as follows: Antileishmanial activity against Leishmania infantum MCAN/ES/89/IPZ229/1/89 promastigotes after 24 hrs […]. Type of data set: functional, organism-based. Particulars: MCAN/ES/89/IPZ229/1/89, 24 h. The essentials:
as §2

Data set [10] concerns Leishmania infantum. The data set can be described thus: Antileishmanial activity against Leishmania infantum MCAN/ES/89/IPZ229/1/89 promastigotes assessed as growth inhibition at 6.25 uM after 24 hrs. Type of data set: functional. The gist of the method: as §2
In data set [11] the test system is Leishmania infantum. The data set is described as follows: Ratio of edelfosine IC50 to compound IC50 for Leishmania infantum MCAN/ES/89/IPZ229/1/89 amastigotes. Type of data set: functional.
In data set [12] the test system is Jurkat. The data set can be described thus: Cytotoxicity against human Jurkat cells infected with Leishmania infantum MCAN/ES/89/IPZ229/1/89 at 3 uM using propidium iodide staining by fluorescence contrast microscopy. It counts as cell-based.
The test system of data set [13] is THP-1. The data set is described as follows: Cytotoxicity against human THP1 cells infected with Leishmania infantum MCAN/ES/89/IPZ229/1/89 at 3 uM. It counts as cell-based. The conditions noted are these: thp-1, 3 µM.
Data set [14] concerns Jurkat. The data set is described as follows: Cytotoxicity against human Jurkat cells infected with Leishmania infantum MCAN/ES/89/IPZ229/1/89 at 1 uM by phase contrast microscopy. It counts as cell-based.
The nature of data set [15]: Permeability across human Caco2 cells. Particulars: Caco-2, read-out: permeability. It counts as ADME, cell-based. Background: Caco-2 cells form a polarised layer with tight junctions and transporters.
Data set [16] relates to Leishmania infantum. The data set can be described thus: Antileishmanial activity against Leishmania infantum MCAN/ES/89/IPZ229/1/89 amastigotes expressing GFP infected in human THP1 cells assessed as reduction in parasite infection rate at 3 uM after 48 hrs by flow cytometry. It counts as functional, THP-1. On the set-up: scale not given: the % may be the effect or the level left. (In flow cytometry, cells or beads pass a laser one at a time.)

Data set [17] deals with Leishmania infantum. The data set is described as follows: Antileishmanial activity against Leishmania infantum MCAN/ES/89/IPZ229/1/89 axenic amastigotes infected in human THP1 cells expressing GFP assessed as complete killing of parasite at 3 uM after 48 hrs by propidium iodide staining based flow cytometry. Type of data set: functional, THP-1.
A short description of data set [18]: Human intestinal absorption in human. It counts as ADME, organism-based. The conditions noted are these: read-out: HIA. The gist of the method:
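Values are computed, not measured. Human intestinal absorption (%) and Caco-2 permeability (nm/s) were predicted in silico with the PreADMET program.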

Data set [19] has as its system Jurkat. The data set can be described thus: Cytotoxicity against human Jurkat cells infected with Leishmania infantum MCAN/ES/89/IPZ229/1/89 at 1 uM using propidium iodide staining by fluorescence contrast microscopy. Type of data set: cell-based.
Data set [20] deals with THP-1. The data set is described as follows: Cytotoxicity against human THP1 cells infected with Leishmania infantum MCAN/ES/89/IPZ229/1/89 at 1 uM using propidium iodide staining by fluorescence contrast microscopy. Particulars: thp-1, 1 µM. Type of data set: cell-based. The gist of the method:
(§3)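 Drug was added to PMA-differentiated THP-1 cells infected with eGFP amastigotes, at 1, 3 and 15 µM, alongside a DMSO control at the highest assay concentration. Propidium iodide was added to a final 5 µg/mL, and cells were examined at once by phase contrast and fluorescence microscopy; PI stains dead cells.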

In data set [21] the test system is THP-1. The data set is described as follows: Cytotoxicity against human THP1 cells infected with Leishmania infantum MCAN/ES/89/IPZ229/1/89 at 3 uM using propidium iodide staining by fluorescence contrast microscopy. It counts as cell-based. The conditions noted are these: thp-1, 3 µM. The essentials: as §3
For data set [22], the system named is THP-1. The data set is described as follows: Cytotoxicity against human THP1 cells infected with Leishmania infantum MCAN/ES/89/IPZ229/1/89 at 3 uM by phase contrast microscopy. Type of data set: cell-based. Particulars: thp-1, 3 µM. The essentials:
as §3

Data set [23] concerns Jurkat. The data set is described as follows: Cytotoxicity against human Jurkat cells infected with Leishmania infantum MCAN/ES/89/IPZ229/1/89 at 3 uM by phase contrast microscopy. It counts as cell-based.
The subject of data set [24] is THP-1. The data set can be described thus: Cytotoxicity against human THP1 cells infected with Leishmania infantum MCAN/ES/89/IPZ229/1/89 at 1 uM by phase contrast microscopy. Type of data set: cell-based. Particulars: thp-1, 1 µM. The essentials: as §3
Data set [25] concerns Leishmania infantum. The data set is described as follows: Antileishmanial activity against Leishmania infantum MCAN/ES/89/IPZ229/1/89 amastigotes expressing GFP infected in human THP1 cells assessed as parasite infected cells after 48 hrs by flow cytometry (reference value: 35%). Type of data set: functional, THP-1.
In data set [26] the test system is Leishmania infantum. The data set is described as follows: Antileishmanial activity against Leishmania infantum MCAN/ES/89/IPZ229/1/89 axenic amastigotes infected expressing GFP in human […] cells assessed as axenic parasite killing at 3 uM after 48 hrs by propidium iodide staining based flow cytometry. Type of data set: functional.
For data set [27], the system named is Leishmania infantum. The data set can be described thus: Antileishmanial activity against Leishmania infantum MCAN/ES/89/IPZ229/1/89 amastigotes expressing GFP infected in human THP1 cells assessed as parasite infected cells at 3 uM after 48 hrs by flow cytometry (reference value: 35%). It counts as functional, THP-1.

Usually IC50 stands for the point on the concentration scale where inhibition reaches its midpoint. As to `N#C[Se]Cc1ccccc1[N+](=O)[O-]`, the IC50 in the data set with Leishmania infantum [1] amounted to 340 nM; with THP-1 [5], 7.1 µM; in the data set on Jurkat [8] it was 12.9 µM; in the data set with Leishmania infantum [9] it was 3.32 µM. In addition, the figures for the selectivity ratio in data set [2] and in [4] were 21 and 38, respectively. The results for the GI with Leishmania infantum [3], in the data set on Leishmania infantum [7] and in the data set with Leishmania infantum [10] were 98.6%, 89.8% and 74%, respectively. The “Ratio IC50” value with Leishmania infantum [6] was found to be 8.3; with Leishmania infantum [11], 2.4.

Turning to `Nc1ccc([Se][Se]c2ccc(N)cc2)cc1`, the Activity result was “Non-toxic” in the data set with Jurkat [12]; “Non-toxic” in the data set with THP-1 [13]; “Non-toxic” with Jurkat [14]; 74% in the data set with Leishmania infantum [16]; 100% in the data set with Leishmania infantum [17]; “Non-toxic” in the data set with Jurkat [19]. Besides, the Activity entry in the data set on THP-1 [20] was “Non-toxic”; with THP-1 [21], “Non-toxic”; in the data set with THP-1 [22], “Non-toxic”; in the data set on Jurkat [23], “Non-toxic”; in the data set with THP-1 [24], “Non-toxic”; with Leishmania infantum [25], 9%. Further, the Activity with Leishmania infantum [26] came to 100%. The selectivity ratio in [2] was found to be 24; in data set [4] it was 32. Moreover, the GI in the data set on Leishmania infantum [3] is given as 98%; in the data set on Leishmania infantum [7], 97.6%; with Leishmania infantum [10], 95.8%. For the same molecule, the Papp in data set [15] was found to be 2.29 ×10⁻⁶ cm/s. Besides, the IC50 in the data set on THP-1 [5] was 14 µM; with Jurkat [8] it was 12.1 µM; in the data set with Leishmania infantum [9], 0.96 µM. The Fa in data set [18] was 97.6%.

For `CCCCCCCCCCCCCCCCCCOCC(COP(=O)([O-])OCC[N+](C)(C)C)OC` (stereo not drawn) [EDELFOSINE], the IC50 came to 820 nM with Leishmania infantum [1], 4.96 µM in the data set with THP-1 [5], 12.2 µM in the data set with Jurkat [8] and 3.65 µM in the data set on Leishmania infantum [9]. Also, the selectivity ratio in data set [2] worked out at 6; in data set [4] it was 15. For the same molecule, the Papp in data set [15] was 3.94 ×10⁻⁶ cm/s. Moreover, the Activity with Leishmania infantum [27] stood at 5%. In addition, the Fa in data set [18] was found to be 98.4%.

In the case of `O=[N+]([O-])c1ccccc1C[Se][Se]Cc1ccccc1[N+](=O)[O-]`, the IC50 in the data set on Leishmania infantum [1] is 290 nM; in the data set on THP-1 [5], 2.42 µM; with Jurkat [8], 2.62 µM; with Leishmania infantum [9], 12.5 µM. Moreover, the selectivity ratio in data set [2] worked out at 8; in [4], 9. Further, the GI in the data set with Leishmania infantum [3] came to 77.2%; in the data set with Leishmania infantum [7], 58.9%; with Leishmania infantum [10], 50%. For the same molecule, the “Ratio IC50” value in the data set on Leishmania infantum [6] stood at 9.8; in the data set with Leishmania infantum [11] it was 2.8.

On to `CN(C)c1ccc([Se][Se]c2ccc(N(C)C)cc2)cc1`, for which the selectivity ratio in [2] was 29; in data set [4], above 65. Moreover, the values for the GI in the data set with Leishmania infantum [3], in the data set with Leishmania infantum [7] and with Leishmania infantum [10] were 77.6%, 67.7% and 51.5%, respectively. Also, the Papp in data set [15] was found to be 5.61 ×10⁻⁶ cm/s. Further, the IC50 with THP-1 [5] was above 25 µM; in the data set on Jurkat [8], above 50 µM. Besides, the Fa in data set [18] was 100%. Besides, the Activity with Leishmania infantum [25] amounted to 23%.

With `O=[N+]([O-])c1ccc(C[Se][Se]Cc2ccc([N+](=O)[O-])cc2)cc1`, the results for the IC50 in the data set on Leishmania infantum [1], in the data set on THP-1 [5] and in the data set with Jurkat [8] were 380 nM, 18.8 µM and 26.8 µM, respectively. For the same molecule, the selectivity ratio is 77 in [2] and 71 in data set [4]. Moreover, the GI in the data set on Leishmania infantum [3] amounted to 98.7%; in the data set on Leishmania infantum [7] it was 96.3%; with Leishmania infantum [10] it was 81.8%. In addition, in data set [15], the Papp amounted to 2.01 ×10⁻⁶ cm/s. The Fa in [18] was found to be 98.3%. In addition, the “Ratio IC50” value with Leishmania infantum [6] came out at 7.5; in the data set on Leishmania infantum [11], 2.2. Further, in the data set on Leishmania infantum [25], the Activity stood at 17%.

Turning to `c1ccc(C[Se][Se]Cc2ccccc2)cc1` [BISBENZYLDISELENIDE], the figures for the IC50 in the data set on Leishmania infantum [1], with THP-1 [5] and with Jurkat [8] were 630 nM, 32.2 µM and 26.1 µM, respectively. Moreover, the selectivity ratio in data set [2] was 51; in data set [4], 41. Besides, the figures for the GI with Leishmania infantum [3], with Leishmania infantum [7] and with Leishmania infantum [10] were 60.4%, 43.6% and 33.2%, respectively. In addition, the Papp in data set [15] stood at 5.83 ×10⁻⁶ cm/s. The Fa in data set [18] came out at 100%. Moreover, in the data set with Leishmania infantum [25], the Activity is reported as 24%.
